These results are taken from ChEMBL document CHEMBL4257503, “N-Acetyl-3-aminopyrazoles block the non-canonical NF-kB cascade by selectively inhibiting NIK” (Medchemcomm, 2018).

The target in data set [1] is T1, Mitogen-activated protein kinase kinase kinase 14 (Homo sapiens, UniProt Q99558). Kind of data set: Inhibition of recombinant human full-length N-terminal GST-fused/His6-tagged NIK (M1 to P947 residues) expressed in Sf9 insect cells using AKDVDQGSLCTSFVGTLQY peptide as substrate measured after 60 mins by ADP-Glo kinase assay. On the technique in general: In ADP-Glo the light output rises with the ADP produced.
Target sequence in this assay (Q99558 whole entry, the tested form may be a part): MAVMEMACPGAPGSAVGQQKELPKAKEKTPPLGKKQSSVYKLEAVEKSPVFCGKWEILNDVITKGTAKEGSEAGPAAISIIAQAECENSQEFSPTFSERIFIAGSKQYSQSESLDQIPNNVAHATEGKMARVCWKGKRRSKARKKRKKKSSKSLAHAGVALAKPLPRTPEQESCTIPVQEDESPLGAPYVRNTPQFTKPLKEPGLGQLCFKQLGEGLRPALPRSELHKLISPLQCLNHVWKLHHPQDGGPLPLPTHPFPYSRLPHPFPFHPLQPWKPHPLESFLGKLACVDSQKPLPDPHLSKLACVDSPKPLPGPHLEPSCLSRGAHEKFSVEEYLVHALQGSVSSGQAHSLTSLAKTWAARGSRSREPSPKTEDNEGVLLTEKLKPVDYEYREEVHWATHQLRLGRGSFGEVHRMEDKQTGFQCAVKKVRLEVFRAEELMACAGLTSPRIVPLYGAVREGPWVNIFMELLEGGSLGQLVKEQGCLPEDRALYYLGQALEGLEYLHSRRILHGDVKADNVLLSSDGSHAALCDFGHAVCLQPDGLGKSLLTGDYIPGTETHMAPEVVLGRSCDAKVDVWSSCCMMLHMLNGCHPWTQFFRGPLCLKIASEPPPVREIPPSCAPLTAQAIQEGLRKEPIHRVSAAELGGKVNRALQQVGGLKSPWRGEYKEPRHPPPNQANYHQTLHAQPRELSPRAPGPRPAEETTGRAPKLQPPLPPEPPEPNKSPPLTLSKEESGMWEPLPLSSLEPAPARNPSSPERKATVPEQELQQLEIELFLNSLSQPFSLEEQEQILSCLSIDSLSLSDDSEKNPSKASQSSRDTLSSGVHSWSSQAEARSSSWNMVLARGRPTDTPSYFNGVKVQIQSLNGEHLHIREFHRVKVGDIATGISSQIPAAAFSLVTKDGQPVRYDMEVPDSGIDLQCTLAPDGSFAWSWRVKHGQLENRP

For a further data set, the species on record is Homo sapiens. Put plainly: Inhibition of NFkappaB activation in human SKBR3 cells at 100 uM after 6 hrs by dual luciferase reporter gene assay relative to control. Type of data set: cell-based. The procedure, abridged:
(§1)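 Cells were nucleofected with the pGL4.32 NF-κB-RE firefly luciferase and pGL4.74 TK-Renilla plasmids (3 µg, 10:1 ratio) and cultured for 24 h at 37 °C. Compound (10, 25, 50 or 100 µM) was then added for 6 h. Firefly luminescence was normalised to Renilla from the same sample and expressed as % of vehicle control. Means ± SD of three independent experiments.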
On the technique in general: In a reporter assay the amount or activity of a reporter protein is the signal.

Data set [2] in a line: Cytotoxicity against human EJM cells assessed as cell viability at 25 uM after 6 hrs by CellTiter Glo luminescent assay relative to control. Type of data set: cell-based. The note with it: read-out: Activity. A digest of the protocol: (§2)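 Cells seeded at 5 x 10^3 per well and exposed for 6 h to the compound (10, 25, 50 or 100 µM) or to DMSO vehicle. Viability was read as intracellular ATP by CellTiter Glo luminescence.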
On the technique in general: In ATP-based viability assays light output follows the ATP content of the culture.

In data set [3] the target is T2, Inhibitor of nuclear factor kappa-B kinase subunit epsilon (Homo sapiens, UniProt Q14164).
T2 sequence (Q14164 whole entry): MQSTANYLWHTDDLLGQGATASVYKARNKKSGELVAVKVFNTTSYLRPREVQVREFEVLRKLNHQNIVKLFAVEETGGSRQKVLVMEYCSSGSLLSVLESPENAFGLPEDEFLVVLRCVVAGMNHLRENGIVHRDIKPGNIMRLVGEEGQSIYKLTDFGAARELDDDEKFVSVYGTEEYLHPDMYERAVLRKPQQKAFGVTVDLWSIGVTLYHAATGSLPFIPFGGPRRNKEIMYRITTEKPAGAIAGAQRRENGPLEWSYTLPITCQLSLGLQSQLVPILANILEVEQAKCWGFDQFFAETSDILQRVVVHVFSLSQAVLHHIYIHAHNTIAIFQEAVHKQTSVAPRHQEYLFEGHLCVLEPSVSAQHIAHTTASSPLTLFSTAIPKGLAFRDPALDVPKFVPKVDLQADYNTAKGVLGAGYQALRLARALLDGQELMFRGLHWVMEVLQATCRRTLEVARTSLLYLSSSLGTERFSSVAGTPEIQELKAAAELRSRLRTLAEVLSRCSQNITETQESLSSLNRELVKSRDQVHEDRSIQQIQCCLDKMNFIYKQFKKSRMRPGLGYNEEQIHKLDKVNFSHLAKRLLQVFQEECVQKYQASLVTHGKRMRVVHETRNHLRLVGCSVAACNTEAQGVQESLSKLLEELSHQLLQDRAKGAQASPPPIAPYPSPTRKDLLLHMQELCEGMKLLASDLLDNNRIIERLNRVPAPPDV
Kind of data set: Inhibition of recombinant human full-length N-terminal GST-fused/His6-tagged IKKepsilon (M1 to V716 residues) expressed in Sf9 insect cells using ERLLDDRHDSGLDSMKDEE peptide as substrate measured after 60 mins by ADP-Glo kinase assay.

Data set [4] is described as follows: Cytotoxicity against human MDA-MB-231 cells assessed as cell viability at 100 uM after 6 hrs by CellTiter Glo luminescent assay relative to control. The note with it: read-out: Activity. Format: cell-based. A digest of the protocol: as §2
Data set [5] concerns the target T1, Mitogen-activated protein kinase kinase kinase 14. Kind of data set: Inhibition of NIK-induced NFkappaB activation in human EJM cells at 25 uM after 6 hrs by dual luciferase reporter gene assay relative to control. Format: cell-based. The procedure, abridged:
as §1
Target sequence in this assay (Q99558 whole entry, looked up, the tested form may be a part): as the sequence (Q99558 whole entry, the tested form may be a part) above

The subject of data set [6] is MDA-MB-231. Kind of data set: Inhibition of NFkappaB activation in human MDA-MB-231 cells at 100 uM after 6 hrs by dual luciferase reporter gene assay relative to control. Format: cell-based. A digest of the protocol:
as §1

The target of data set [7] is T3, Inhibitor of nuclear factor kappa-B kinase subunit beta (Homo sapiens, UniProt O14920).
T3 sequence (O14920 whole entry): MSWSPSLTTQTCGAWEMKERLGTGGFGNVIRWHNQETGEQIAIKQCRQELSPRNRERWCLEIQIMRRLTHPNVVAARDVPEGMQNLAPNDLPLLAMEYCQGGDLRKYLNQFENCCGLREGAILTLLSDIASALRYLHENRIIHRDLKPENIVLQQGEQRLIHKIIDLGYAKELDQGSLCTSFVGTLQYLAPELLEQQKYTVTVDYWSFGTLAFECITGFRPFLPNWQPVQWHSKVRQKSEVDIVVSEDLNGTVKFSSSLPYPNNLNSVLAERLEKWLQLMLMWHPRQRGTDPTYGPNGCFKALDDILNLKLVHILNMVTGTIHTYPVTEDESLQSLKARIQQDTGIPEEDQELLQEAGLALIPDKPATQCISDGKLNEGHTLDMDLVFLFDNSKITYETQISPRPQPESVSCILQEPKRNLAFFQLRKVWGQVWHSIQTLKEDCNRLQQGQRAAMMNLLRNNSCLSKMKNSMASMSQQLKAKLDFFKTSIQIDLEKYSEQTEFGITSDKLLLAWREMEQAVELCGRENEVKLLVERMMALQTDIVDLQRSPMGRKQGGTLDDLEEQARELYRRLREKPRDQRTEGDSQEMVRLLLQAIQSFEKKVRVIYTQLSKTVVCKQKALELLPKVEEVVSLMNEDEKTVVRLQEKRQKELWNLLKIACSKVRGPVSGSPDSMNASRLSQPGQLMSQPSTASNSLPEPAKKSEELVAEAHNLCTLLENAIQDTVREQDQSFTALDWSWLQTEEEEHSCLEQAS
Put plainly: Inhibition of recombinant human full-length N-terminal GST-fused/His6-tagged IKKbeta (M1 to S756 residues) expressed in Sf9 insect cells using ERLLDDRHDSGLDSMKDEE peptide as substrate measured after 60 mins by ADP-Glo kinase assay.

The nature of data set [8]: Cytotoxicity against human SKBR3 cells assessed as cell viability at 100 uM after 6 hrs by CellTiter Glo luminescent assay relative to control. The note with it: read-out: Activity. Type of data set: cell-based, SK-BR-3. A digest of the protocol:
as §2

Data set [9] deals with T4, Inhibitor of nuclear factor kappa-B kinase subunit alpha (Homo sapiens, UniProt O15111).
T4 sequence (O15111 whole entry): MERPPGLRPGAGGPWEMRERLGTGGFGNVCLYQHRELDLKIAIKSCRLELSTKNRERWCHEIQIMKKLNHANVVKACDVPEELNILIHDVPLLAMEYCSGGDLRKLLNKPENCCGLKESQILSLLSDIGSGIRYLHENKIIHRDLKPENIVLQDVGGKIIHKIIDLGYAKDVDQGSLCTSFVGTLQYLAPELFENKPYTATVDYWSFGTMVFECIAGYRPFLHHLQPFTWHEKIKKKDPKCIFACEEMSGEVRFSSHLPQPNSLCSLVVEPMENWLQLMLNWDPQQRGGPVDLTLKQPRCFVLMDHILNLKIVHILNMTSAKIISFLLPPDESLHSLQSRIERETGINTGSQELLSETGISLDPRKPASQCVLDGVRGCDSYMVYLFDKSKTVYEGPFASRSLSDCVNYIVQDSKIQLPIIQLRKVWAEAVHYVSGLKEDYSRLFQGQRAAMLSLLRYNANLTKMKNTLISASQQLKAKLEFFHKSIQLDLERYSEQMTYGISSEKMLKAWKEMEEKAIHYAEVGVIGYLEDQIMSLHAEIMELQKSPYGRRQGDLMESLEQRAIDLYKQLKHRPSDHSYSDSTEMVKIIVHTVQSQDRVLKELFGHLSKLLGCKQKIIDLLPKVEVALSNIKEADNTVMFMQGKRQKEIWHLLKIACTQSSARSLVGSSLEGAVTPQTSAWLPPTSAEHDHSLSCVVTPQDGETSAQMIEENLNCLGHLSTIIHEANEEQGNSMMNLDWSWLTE
Put plainly: Inhibition of recombinant full length human His-tagged IKKalpha expressed in baculovirus expression system using ERLLDDRHDSGLDSMKDEE peptide as substrate measured after 60 mins by ADP-Glo kinase assay. A digest of the protocol: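 Recombinant human IKKα, peptide substrate 100 µM, enzyme 8 ng/µL, ATP 1 µM in Tris-HCl pH 7.5 buffer with MgCl2, MnCl2, DTT, Na3VO4, BSA; 25°C, 60 min; ADP-Glo luminescence. Ten concentrations 0.005–100 µM; IC50 by nonlinear regression; means ± SD of three independent experiments.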

In data set [10] the target is T1, Mitogen-activated protein kinase kinase kinase 14. Kind of data set: Inhibition of NIK-induced NFkappaB activation in human EJM cells at 50 uM after 6 hrs by dual luciferase reporter gene assay relative to control. Type of data set: cell-based. The procedure, abridged: as §1
Target sequence in this assay (Q99558 whole entry, looked up, the tested form may be a part): as the sequence (Q99558 whole entry, the tested form may be a part) above
The nature of data set [11]: Cytotoxicity against human EJM cells assessed as cell viability at 50 uM after 6 hrs by CellTiter Glo luminescent assay relative to control. The note with it: read-out: Activity. Format: cell-based. The procedure, abridged:
as §2

Data set [12] relates to MDA-MB-231. Put plainly: Inhibition of NFkappaB activation in human MDA-MB-231 cells at 50 uM after 6 hrs by dual luciferase reporter gene assay relative to control. Type of data set: cell-based. The procedure, abridged: as §1
Data set [13] can be described thus: Cytotoxicity against human MDA-MB-231 cells assessed as cell viability at 50 uM after 6 hrs by CellTiter Glo luminescent assay relative to control. The settings on record: read-out: Activity. Format: cell-based. The procedure, abridged: as §2

For the compound `Cc1nn(C(=O)C2CCC2)c(N)c1-c1ccc(Cl)c(Cl)c1`, the IC50 in [1] is 2.9 µM; in data set [3], greater than 100 µM; in [7] it was greater than 100 µM; in data set [9], greater than 100 µM. For the same compound, the figures for the inhibition (in the data set filed under Homo sapiens; in data set [5]; in the data set on MDA-MB-231 [6]) were 5.2%, 96.2% and 2.36%, respectively. The viability at 6 h, 25 µM in data set [2] was no less than 80%. The viability at 6 h, 100 µM in data set [4] and in [8] was no less than 80% throughout.

`CC(=O)n1nc(N)c(-c2ccc(Cl)c(Cl)c2)c1C`: the IC50 in data set [1], in [3], in [7] and in data set [9] was greater than 100 µM in each case.

Regarding `Cc1nn(C(=O)OC(C)(C)C)c(N)c1-c1ccc(Cl)c(Cl)c1`, the IC50 in [1], in data set [3], in data set [7] and in data set [9] was greater than 100 µM in each case.

As for `Cc1c(-c2ccc(Cl)c(Cl)c2)c(N)nn1C(=O)c1cccnc1`, the concentration for half-maximal inhibition (IC50) in data set [1], in data set [3], in data set [7] and in [9] was greater than 100 µM in each case.

With `Cc1n[nH]c(N)c1-c1ccccc1`, the IC50 in data set [1], in [3], in data set [7] and in data set [9] was greater than 100 µM each time.

Turning to `Cc1nn(C(=O)c2ccccc2)c(N)c1-c1ccc(Cl)c(Cl)c1`, the inhibition in data set [10] came to 75.2%; in the data set listed under Homo sapiens, 0.31%; in the data set on MDA-MB-231 [6], 13.8%. The 50% inhibitory concentration (IC50) in [1] is 23 µM; in [3], greater than 100 µM; in [7], greater than 100 µM; in [9], greater than 100 µM. Further, the viability at 6 h, 100 µM in data set [4] and in [8] was no less than 80% in each case. For the same compound, the viability at 6 h, 50 µM in [11] is no less than 80%.

Turning to `Cc1nn(C(=O)C2CCCCC2)c(N)c1-c1ccc(Cl)c(Cl)c1`, the IC50 in data set [1] is 3.3 µM; in data set [3] it was greater than 100 µM; in data set [7] it was greater than 100 µM; in data set [9], greater than 100 µM. The inhibition amounted to 3.7% in the data set listed under Homo sapiens, 94.7% in [5] and 2.36% in the data set with MDA-MB-231 [6]. Besides, the viability at 6 h, 25 µM in data set [2] was no less than 80%. The viability at 6 h, 100 µM in data set [4] and in data set [8] was no less than 80% in each case.

Take `CC(=O)n1nc(C)c(-c2cccc(Cl)c2)c1N`: the IC50 in [1], in [3], in [7] and in data set [9] was greater than 100 µM in each case.

On to `Cc1[nH]nc(N)c1-c1ccc(Br)cc1`, for which the 50% inhibitory concentration (IC50) is greater than 100 µM in data set [1], greater than 100 µM in [3], 60.1 µM in [7] and 89.7 µM in data set [9].

For `Cc1nn(C(=O)C2CC2)c(N)c1-c1ccc(Cl)cc1`, the concentration for half-maximal inhibition (IC50) in [1], in data set [3], in [7] and in [9] was greater than 100 µM throughout.

As to `CCC(=O)n1nc(C)c(-c2ccc(Cl)c(Cl)c2)c1N`, the inhibition was 66.8% in data set [10], -3.14% in the data set listed under Homo sapiens and 10.3% in the data set with MDA-MB-231 [6]. Moreover, the IC50 in data set [1] was 27.4 µM; in [3] it was greater than 100 µM; in [7], greater than 100 µM; in [9] it was greater than 100 µM. Also, the viability at 6 h, 100 µM in data set [4] and in [8] was no less than 80% throughout. The viability at 6 h, 50 µM in data set [11] is no less than 80%.

As to `Cc1n[nH]c(N)c1-c1ccc(Cl)cc1`, the inhibition in data set [10] was 10.4%; in the data set with MDA-MB-231 [12] it was 29.9%; in the data set filed under Homo sapiens it was 4.2%. Further, the concentration for half-maximal inhibition (IC50) was 61.1 µM in data set [1], greater than 100 µM in [3], 37.9 µM in data set [7] and greater than 100 µM in data set [9]. The viability at 6 h, 50 µM in data set [13] and in data set [11] was no less than 80% each time. Further, in data set [8], the viability at 6 h, 100 µM is no less than 80%.

In general, IC50 refers to the midpoint of a concentration-inhibition curve. As usually defined, the inhibition is the change of the read-out against control, counted positive when it falls.
